The text below walks through data of ChEMBL document CHEMBL1141109, “Synthesis of an estrogen receptor beta-selective radioligand: 5-[18F]fluoro-(2R,3S)-2,3-bis(4-hydroxyphenyl)pentanenitrile and comparison of in vivo distribution with 16alpha-[18F]fluoro-17beta-estradiol” (J Med Chem, 2005).

Series [1] is described as follows: Biodistribution of [18F]FES in beta estrogen receptor knock out mouse ovaries after 30 min; (n=3). The format is ADME, organism-based, Female gonad. The conditions noted are these: in vivo, 0.5 h.
Series [2] is described as follows: Biodistribution of [18F]FES in alpha estrogen receptor knock out mouse ovaries after 30 min; (n=3). Type of series: ADME, organism-based, Female gonad. The note with it: in vivo, 0.5 h.
A short description of series [3]: Biodistribution of [18F]FES in beta estrogen receptor knock out mouse liver after 30 min(n=2); mice in nonestrus stage. The format is ADME, organism-based. The conditions noted are these: in vivo, 0.5 h.
A short description of series [4]: Biodistribution of [18F]FES in beta estrogen receptor knock out mouse thymus after 30 min(n=2); mice in nonestrus stage. The note with it: in vivo, 0.5 h. The format is ADME, organism-based.
A short description of series [5]: Biodistribution of [18F]FES in alpha estrogen receptor knock out mouse lung after 2 h; (n=3). Type of series: ADME, organism-based. The note with it: in vivo. In outline: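 Female αERKO mice were rested 48 h after shipping and fed estrogen-free chow. They were staged by daily vaginal smears and studied in diestrus. Each received 13 µCi [18F]FES in 100 µL 10% ethanol/saline and was sacrificed at 30 min, 1 h or 2 h (n = 3 per time). Tissue uptake is given as %ID/g ± SD.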

Series [6] in a line: Biodistribution of [18F]FES in beta estrogen receptor knock out mouse lung after 1 h; (n=3). The format is ADME, organism-based. The conditions noted are these: in vivo.
Series [7] is described as follows: Biodistribution of [18F]FES in alpha estrogen receptor knock out mouse thymus after 2 h; (n=3). The format is ADME, organism-based. The note with it: in vivo.
A short description of series [8]: Biodistribution of [18F]FES in beta estrogen receptor knock out mouse muscle after 30 min; (n=3). The format is ADME, organism-based, Muscle tissue. The note with it: in vivo, 0.5 h.
Series [9] can be described thus: Biodistribution of [18F]FES in beta estrogen receptor knock out mouse spleen after 30 min; (n=3). The format is ADME, organism-based. The note with it: in vivo, 0.5 h.
Series [10] in a line: Biodistribution of [18F]FEDPN in alpha estrogen receptor knock out mouse liver after 30 min; (n=3). Type of series: ADME, organism-based. The note with it: in vivo, 0.5 h. In outline:
(§1)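 ERKO female mice (αERKO or βERKO), rested 48 h after shipping, placed on estrogen-free chow, and staged by daily vaginal smears. Injected in a nonestrous stage with 11 µCi [18F]FEDPN in 130 µL of 10% ethanol/saline. Killed at 30 min, 1 h or 2 h. Organs counted and reported as %ID/g ± SD, three animals per point.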

Series [11] is described as follows: Biodistribution of [18F]FEDPN in beta estrogen receptor knock out mouse kidney after 30 min; (n=3). The format is ADME, organism-based. The conditions noted are these: in vivo, 0.5 h. The gist of the method:
(§2)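 αERKO and βERKO mice, staged by daily vaginal smears and kept on estrogen-free chow, were studied in a nonestrous stage. Each mouse received 11 μCi of tracer in 130 μL of 10% ethanol/saline. Mice were killed at 30 min, 1 h or 2 h (n = 3 each). Organs were removed, blotted, weighed and gamma-counted against an injectate standard. Uptake is given as %ID/g ± SD.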

Series [12] is described as follows: Biodistribution of [18F]FEDPN in rat blood after 30 min when given in tail vein; (n=5). The format is ADME, organism-based. The conditions noted are these: in vivo, iv, 0.5 h. The gist of the method: (§3)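 Immature female Sprague–Dawley rats (<25 days old) under isoflurane/O2 got 20 µCi tracer in 150 µL 20% ethanol/saline by tail vein. […] Rats were killed at 30 min, 1 h or 2 h. Organs were blotted, weighed and gamma-counted against an injectate standard. Data are %ID/g ± SD, five rats per point.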

Series [13] in a line: Biodistribution of [18F]FEDPN in beta estrogen receptor knock out mouse fat after 1 h; (n=3). Type of series: ADME, organism-based, Adipose tissue. The conditions noted are these: in vivo. In outline: as §2
Series [14] can be described thus: Biodistribution of [18F]FEDPN in alpha estrogen receptor knock out mouse fat after 1 h; (n=3). The note with it: in vivo. The format is ADME, organism-based, Adipose tissue. The gist of the method: as §1
Series [15] in a line: Biodistribution of [18F]FEDPN in beta estrogen receptor knock out mouse bone after 2 h; (n=3). Type of series: ADME, organism-based, Bone element. The note with it: in vivo. The gist of the method: as §2
Series [16] is described as follows: Biodistribution of [18F]FEDPN in alpha estrogen receptor knock out mouse bone after 1 h; (n=3). The format is ADME, organism-based, Bone element. The conditions noted are these: in vivo. In outline: as §1
The nature of series [17]: Biodistribution of [18F]FEDPN in alpha estrogen receptor knock out mouse lung after 2 h; (n=3). The conditions noted are these: in vivo. The format is ADME, organism-based. In outline:
as §2

Series [18] can be described thus: Biodistribution of [18F]FEDPN in rat lung after 2 h when given in tail vein; (n=5). Type of series: ADME, organism-based. The note with it: in vivo, iv. The gist of the method:
as §3

Series [19] in a line: Biodistribution of [18F]FEDPN in rat blood after 2 h when given in tail vein; (n=5). Type of series: ADME, organism-based. The conditions noted are these: in vivo, iv. In outline: as §3
Series [20] in a line: Biodistribution of [18F]-FEDPN in rat heart after 2 hr when given in tail vein; (n=5). The note with it: in vivo, iv. Type of series: ADME, organism-based. In outline: (§4)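 Immature female Sprague–Dawley rats (<25 days old) anesthetized with isoflurane/O2. Given 20 µCi tracer by tail vein in 150 µL of 20% ethanol/saline. […] Killed at 30 min, 1 h or 2 h. Blood and organs blotted, weighed and gamma-counted against a standard dilution of the injectate. Reported as %ID/g ± SD, n=5.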

Series [21] in a line: Biodistribution of [18F]FEDPN in rat liver after 1 h when given in tail vein; (n=5). Type of series: ADME, organism-based. The conditions noted are these: in vivo, iv. The gist of the method: as §3
Series [22] can be described thus: Biodistribution of [18F]-FEDPN in rat liver after 2 hr when given in tail vein; (n=5). The format is ADME, organism-based. The note with it: in vivo, iv. In outline:
as §4

A short description of series [23]: Biodistribution of [18F]-FEDPN in rat muscle after 2 hr when given in tail vein; (n=5). Type of series: ADME, organism-based, Muscle tissue. The conditions noted are these: in vivo, iv. In outline:
as §4

A short description of series [24]: Biodistribution of [18F]-FEDPN in rat uterus after 1 hr when given in tail vein; (n=5). The format is ADME, organism-based. The conditions noted are these: in vivo, iv. The gist of the method:
as §4

Series [25] in a line: Biodistribution of [18F]FEDPN in rat fat after 1 h block when given in tail vein; (n=5). Type of series: ADME, organism-based, Adipose tissue. The conditions noted are these: in vivo, iv. In outline:
as §3

Series [26] can be described thus: Biodistribution of [18F]FEDPN in rat thymus after 30 min when given in tail vein; (n=5). The format is ADME, organism-based. The note with it: in vivo, iv, 0.5 h. In outline: as §3
Series [27] in a line: Biodistribution of [18F]FEDPN in rat thymus after 1 h block when given in tail vein; (n=5). Type of series: ADME, organism-based. The conditions noted are these: in vivo, iv. The gist of the method: as §3
Series [28] in a line: Biodistribution of [18F]-FEDPN in rat uterus after 1 hr block when given in tail vein; (n=5). The note with it: in vivo, iv. The format is ADME, organism-based. In outline: as §4
Series [29] is described as follows: Biodistribution of [18F]FEDPN in beta estrogen receptor knock out mouse liver after 2 h; (n=3). The conditions noted are these: in vivo. Type of series: ADME, organism-based. The gist of the method: as §2
Series [30] can be described thus: Biodistribution of [18F]FEDPN in alpha estrogen receptor knock out mouse liver after 1 h; (n=3). Type of series: ADME, organism-based. The note with it: in vivo. The gist of the method:
as §1

Series [31] can be described thus: Biodistribution of [18F]FEDPN in beta estrogen receptor knock out mouse muscle after 1 h; (n=3). The format is ADME, organism-based, Muscle tissue. The note with it: in vivo. In outline:
as §2

The nature of series [32]: Biodistribution of [18F]FEDPN in beta estrogen receptor knock out mouse bone after 30 min; (n=3). The format is ADME, organism-based, Bone element. The conditions noted are these: in vivo, 0.5 h. In outline:
as §2

The nature of series [33]: Biodistribution of [18F]FEDPN in beta estrogen receptor knock out mouse ovaries after 1 h; (n=3). Type of series: ADME, organism-based, Female gonad. The conditions noted are these: in vivo. In outline:
as §2

Series [34] in a line: Biodistribution of [18F]-FEDPN in alpha estrogen receptor knock out mouse ovaries after 1 h; (n=3). Type of series: ADME, organism-based, Female gonad. The note with it: in vivo. The gist of the method: as §1
Series [35] in a line: Biodistribution of [18F]FEDPN in alpha estrogen receptor knock out mouse ovaries after 30 min; (n=3). The format is ADME, organism-based, Female gonad. The conditions noted are these: in vivo, 0.5 h. The gist of the method:
as §2

The nature of series [36]: Biodistribution of [18F]FEDPN in alpha estrogen receptor knock out mouse fat after 30 min; (n=3). Type of series: ADME, organism-based, Adipose tissue. The conditions noted are these: in vivo, 0.5 h. In outline:
as §1

Series [37] is described as follows: Biodistribution of [18F]FEDPN in alpha estrogen receptor knock out mouse muscle after 2 h; (n=3). Type of series: ADME, organism-based, Muscle tissue. The note with it: in vivo. In outline: as §2
In series [38] the target is T1, Estrogen receptor (Mus musculus) (UniProt O08537+P19785). In words: Ratio of [18F]FEDPN uptake in uterus of ERbeta KO-mouse and ERalpha KO-mouse (nonestrus) after 1 hr.
The target in series [39] is T1, Estrogen receptor (Mus musculus). The series is described as follows: Ratio of [18F]FEDPN uptake in ovaries of ERbeta KO-mouse and ERalpha KO-mouse (nonestrus) after 1 hr.

T1 sequence (O08537 whole entry, looked up): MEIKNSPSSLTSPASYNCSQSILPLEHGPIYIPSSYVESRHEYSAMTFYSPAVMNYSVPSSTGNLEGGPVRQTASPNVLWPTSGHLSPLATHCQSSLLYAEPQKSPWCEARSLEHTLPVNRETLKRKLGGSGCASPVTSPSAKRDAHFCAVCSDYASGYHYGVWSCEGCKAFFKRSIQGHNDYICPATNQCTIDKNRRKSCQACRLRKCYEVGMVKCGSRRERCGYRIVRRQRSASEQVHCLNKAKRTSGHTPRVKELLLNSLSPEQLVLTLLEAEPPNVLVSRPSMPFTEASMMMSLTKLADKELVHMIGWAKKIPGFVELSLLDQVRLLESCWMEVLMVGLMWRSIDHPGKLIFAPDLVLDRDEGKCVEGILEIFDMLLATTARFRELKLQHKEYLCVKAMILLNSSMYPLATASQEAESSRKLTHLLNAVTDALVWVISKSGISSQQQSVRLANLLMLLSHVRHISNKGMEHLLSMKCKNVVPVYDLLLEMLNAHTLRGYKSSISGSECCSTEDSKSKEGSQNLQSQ
T1 sequence (P19785 whole entry, looked up): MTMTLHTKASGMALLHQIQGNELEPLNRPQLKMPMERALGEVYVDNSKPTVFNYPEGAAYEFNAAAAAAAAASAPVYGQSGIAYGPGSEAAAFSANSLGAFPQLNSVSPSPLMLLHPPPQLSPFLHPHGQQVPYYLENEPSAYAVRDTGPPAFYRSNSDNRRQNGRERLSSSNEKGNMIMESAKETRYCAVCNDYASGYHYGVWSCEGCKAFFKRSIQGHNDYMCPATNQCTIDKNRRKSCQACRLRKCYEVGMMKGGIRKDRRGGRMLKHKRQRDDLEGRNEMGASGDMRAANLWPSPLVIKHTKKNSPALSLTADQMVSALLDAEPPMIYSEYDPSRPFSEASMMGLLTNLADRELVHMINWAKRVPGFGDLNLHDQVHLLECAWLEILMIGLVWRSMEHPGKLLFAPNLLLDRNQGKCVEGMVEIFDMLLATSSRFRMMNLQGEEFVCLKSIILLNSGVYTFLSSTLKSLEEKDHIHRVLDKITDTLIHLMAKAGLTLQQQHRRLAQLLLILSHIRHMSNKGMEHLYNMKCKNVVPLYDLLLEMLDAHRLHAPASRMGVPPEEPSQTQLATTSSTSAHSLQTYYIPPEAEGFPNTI

In the case of `C[C@]12CC[C@@H]3c4ccc(O)cc4CC[C@H]3[C@@H]1C[C@@H](F)[C@@H]2O` [FLUOROESTRADIOL], the Biodistribution in series [1] is 6.54 %ID/g; in [2], 2.52 %ID/g; in series [3], 7.91 %ID/g; in series [4], 1.65 %ID/g; in [5], 0.17 %ID/g; in series [6], 1.48 %ID/g. In addition, the Biodistribution in series [7] is on record as 0.1 %ID/g; in [8] it was 1.7 %ID/g; in series [9] it was 1.4 %ID/g.
In the case of `N#C[C@H](c1ccc(O)cc1)[C@@H](CCF)c1ccc(O)cc1`, the Biodistribution in [10] worked out at 3.7 %ID/g; in [11], 4.83 %ID/g; in series [12], 0.64 %ID/g; in series [13] it was 0.33 %ID/g; in series [14], 0.27 %ID/g; in [15], 5.15 %ID/g. The Biodistribution in series [16] came to 4.13 %ID/g; in series [17], 0.75 %ID/g; in series [18], 0.19 %ID/g; in [19], 0.24 %ID/g; in [20] it was 0.11 %ID/g; in [21], 1.51 %ID/g. Moreover, the Biodistribution in [22] came out at 0.62 %ID/g; in series [23] it was 0.09 %ID/g; in series [24], 0.74 %ID/g; in series [25], 0.21 %ID/g; in series [26], 0.52 %ID/g; in series [27], 0.16 %ID/g. Further, the Biodistribution is 0.34 %ID/g in series [28]; 2.04 %ID/g in [29]; 3.8 %ID/g in [30]; 0.75 %ID/g in [31]; 3.35 %ID/g in series [32]; 0.41 %ID/g in series [33]. In addition, the Biodistribution in series [34] is recorded as 0.52 %ID/g; in series [35], 1.06 %ID/g; in series [36], 0.57 %ID/g; in [37], 0.36 %ID/g. In addition, the Ratio was found to be 1.46 in series [38] and 0.79 in [39].
